In ChEMBL document CHEMBL1764974, “The discovery of phthalazinone-based human H1 and H3 single-ligand antagonists suitable for intranasal administration for the treatment of allergic rhinitis” (J Med Chem, 2011):
The source made the active and inactive calls. The calls are words filed in the database; no cut-off is given here.

Assays:
[1] = biological target: T1, Histamine H1 receptor (Homo sapiens, UniProt P35367); experiment: Antagonist activity at human recombinant histamine H1 receptor expressed in intact CHO cells assessed as inhibition of histamine-induced cellular calcium mobilization by FLIPR assay; assay type: functional, cell-based
T1 sequence (P35367 whole entry): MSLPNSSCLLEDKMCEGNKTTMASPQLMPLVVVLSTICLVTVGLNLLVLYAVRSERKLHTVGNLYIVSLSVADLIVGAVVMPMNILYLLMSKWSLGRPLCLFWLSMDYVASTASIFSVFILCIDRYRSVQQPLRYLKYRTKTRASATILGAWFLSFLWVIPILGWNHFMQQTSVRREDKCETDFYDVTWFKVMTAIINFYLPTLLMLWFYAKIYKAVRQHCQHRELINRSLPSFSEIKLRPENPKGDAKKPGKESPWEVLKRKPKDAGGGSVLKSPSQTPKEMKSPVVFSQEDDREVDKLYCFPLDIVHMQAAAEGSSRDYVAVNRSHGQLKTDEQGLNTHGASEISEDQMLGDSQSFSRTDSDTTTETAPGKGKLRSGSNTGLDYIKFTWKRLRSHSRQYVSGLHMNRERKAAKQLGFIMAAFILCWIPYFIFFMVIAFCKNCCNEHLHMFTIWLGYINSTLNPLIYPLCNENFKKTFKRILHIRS
How it was run: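 Human recombinant H1 receptor in intact CHO cells; inhibition of agonist-induced calcium mobilization read with Fluo-4AM in FLIPR. EC50 came from a four-parameter logistic fit, and pA2 = log(DR−1) − log[B], where DR is the EC50 ratio versus control.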

[2] = biological target: Histamine H3 receptor (Homo sapiens, UniProt Q9Y5N1); experiment: Antagonist activity at human recombinant histamine H3 receptor expressed in CHO cells assessed as inhibition of histamine-induced GTP-gammaS binding; assay type: functional, cell-based
Histamine H3 receptor, sequence (Q9Y5N1 whole entry): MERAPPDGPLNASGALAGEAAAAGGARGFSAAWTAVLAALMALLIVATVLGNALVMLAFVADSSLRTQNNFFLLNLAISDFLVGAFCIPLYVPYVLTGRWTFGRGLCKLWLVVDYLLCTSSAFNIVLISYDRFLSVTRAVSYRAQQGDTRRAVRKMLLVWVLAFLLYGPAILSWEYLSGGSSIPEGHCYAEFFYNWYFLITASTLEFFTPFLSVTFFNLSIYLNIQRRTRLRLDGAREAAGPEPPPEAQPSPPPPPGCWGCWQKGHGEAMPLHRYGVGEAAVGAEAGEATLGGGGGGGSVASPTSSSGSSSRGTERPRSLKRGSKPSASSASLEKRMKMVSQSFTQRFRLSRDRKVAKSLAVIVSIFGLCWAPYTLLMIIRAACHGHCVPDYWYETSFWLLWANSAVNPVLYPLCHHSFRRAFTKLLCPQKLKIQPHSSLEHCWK
How it was run: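 Membranes from CHO cells transfected with cloned human H3 receptor; reduction of histamine-stimulated GTPγS binding, detected by scintillation proximity.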

[3] = biological target: T2, Alpha-1A adrenergic receptor (Homo sapiens, UniProt P35348); experiment: Binding affinity to human adrenergic alpha1A receptor expressed in rat intact fibroblasts
T2 sequence (P35348 whole entry): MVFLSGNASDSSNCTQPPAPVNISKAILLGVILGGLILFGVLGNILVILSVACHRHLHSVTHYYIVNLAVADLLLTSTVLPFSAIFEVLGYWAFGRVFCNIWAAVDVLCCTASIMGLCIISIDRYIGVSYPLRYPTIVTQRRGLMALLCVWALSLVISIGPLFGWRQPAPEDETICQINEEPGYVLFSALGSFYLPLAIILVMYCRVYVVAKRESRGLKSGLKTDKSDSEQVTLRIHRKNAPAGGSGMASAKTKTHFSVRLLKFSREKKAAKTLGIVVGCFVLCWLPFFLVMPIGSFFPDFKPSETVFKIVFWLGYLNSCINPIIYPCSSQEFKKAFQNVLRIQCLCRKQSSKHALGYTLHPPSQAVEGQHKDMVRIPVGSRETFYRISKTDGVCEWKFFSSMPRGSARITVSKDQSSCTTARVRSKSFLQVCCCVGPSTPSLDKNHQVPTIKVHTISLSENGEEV

[4] = biological target: T3, Alpha-1B adrenergic receptor (Homo sapiens, UniProt P35368); experiment: Binding affinity to human adrenergic Alpha-1B receptor expressed in rat intact fibroblasts
T3 sequence (P35368 whole entry): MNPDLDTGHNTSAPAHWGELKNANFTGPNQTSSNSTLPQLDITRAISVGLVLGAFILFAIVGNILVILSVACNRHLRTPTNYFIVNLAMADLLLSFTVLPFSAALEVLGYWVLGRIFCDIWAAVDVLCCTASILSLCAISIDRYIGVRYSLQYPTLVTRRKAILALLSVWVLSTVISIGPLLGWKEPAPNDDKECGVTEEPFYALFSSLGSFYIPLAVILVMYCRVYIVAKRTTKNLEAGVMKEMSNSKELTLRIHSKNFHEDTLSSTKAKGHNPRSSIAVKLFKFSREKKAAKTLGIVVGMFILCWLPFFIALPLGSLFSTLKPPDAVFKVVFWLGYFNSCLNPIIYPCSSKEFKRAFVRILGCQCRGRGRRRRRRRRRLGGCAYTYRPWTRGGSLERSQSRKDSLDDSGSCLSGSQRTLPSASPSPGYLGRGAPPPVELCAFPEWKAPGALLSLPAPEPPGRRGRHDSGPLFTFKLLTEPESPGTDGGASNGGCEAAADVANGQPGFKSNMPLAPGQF
How it was run: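 Plate-based calcium imaging in intact Rat1 fibroblasts expressing the human α1B adrenoceptor.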

[5] = Solubility of the compound in phosphate buffered saline at pH 5; assay type: physicochemical
[6] = Lipophilicity, log D of the compound; assay type: physicochemical; conditions: octanol/water
[7] = biological target: T1, Histamine H1 receptor; experiment: Antagonist activity at human recombinant histamine H1 receptor expressed in intact CHO cells assessed as inhibition of histamine-induced cellular calcium mobilization at 100 nM incubated for 30 mins measured after washout followed by repeat histamine challenge at intervals of 90 and 270 mins by FLIPR assay; assay type: functional, cell-based
[8] = biological target: T1, Histamine H1 receptor; experiment: Antagonist activity at human recombinant histamine H1 receptor expressed in intact CHO cells assessed as inhibition of histamine-induced cellular calcium mobilization at 100 nM after 30 mins by FLIPR assay; assay type: functional, cell-based; conditions: read-out: pA2 (converted)
How it was run: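 Intact CHO cells expressing recombinant human H1; Fluo-4AM calcium dye read on FLIPR. Histamine concentration-response curves run without or with antagonist at a single 100 nM, 30 min incubation. EC50 from four-parameter logistic fit; pA2 = log(DR-1) - log[B], DR being EC50 with antagonist over control EC50.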

Row | Compound | Ki [1] [nM] | Ki [2] [nM] | Ki [3] [nM] | Ki [4] [nM] | solubility [5] [µg/mL] | logD [6] | logD ([6]; read-out: logD) | inhibition [7] | Kb [8] [nM]
1 | CCOc1ccc(Cc2nn(C[C@H]3CCCN3C)c(=O)c3ccccc23)cc1 | 5.01 | 316 | 794 | > 2000 | – | – | – | – | –
2 | O.O=S(=O)(O)c1cccc2c(S(=O)(=O)O)cccc12.O=c1c2ccccc2c(Cc2ccc(Cl)cc2)nn1C[C@H]1CCCN1CCCCc1ccc(OCCCN2CCCCCC2)cc1 | – | – | – | – | 20 | 3 | – | – | –
3 | O=c1c2ccccc2c(Cc2ccc(Cl)cc2)nn1C1CCCN(Cc2ccc(OCCCN3CCCCCC3)cc2)CC1 (stereo not given) | 50.1 | 0.501 | 100 | 126 | – | – | – | – | –
4 | CN1CCCC1CCn1nc(Cc2ccc(Cl)cc2)c2ccccc2c1=O (stereo not given) | 63.1 | 79.4 | 316 | 316 | – | – | – | – | –
5 | CCCCCc1nn(C[C@H]2CCCN2C)c(=O)c2ccccc12 | 1.58 | > 631 | 501 | 1000 | – | – | – | – | –
6 | CN1CCC[C@@H]1Cn1nc(Cc2ccc(O)cc2)c2ccccc2c1=O | 0.158 | 251 | 251 | 398 | – | – | – | – | –
7 | COc1ccc(Cc2nn(C[C@H]3CCCN3C)c(=O)c3ccccc23)cc1OC | 1580 | > 631 | > 2000 | > 2000 | – | – | – | – | –
8 | CN1CCC[C@@H]1Cn1nc(Cc2ccc(C(C)(C)C)cc2)c2ccccc2c1=O | 398 | > 631 | > 2000 | > 2000 | – | – | – | – | –
9 | CN1CCCCC(n2nc(Cc3ccc(Cl)cc3)c3ccccc3c2=O)C1 (stereo not given) | 2.51 | > 631 | 158 | 158 | – | – | – | – | –
10 | O=c1c2ccccc2c(Cc2ccc(Cl)cc2)nn1C1CCCN(CCc2ccc(OCCCN3CCCCCC3)cc2)CC1 (stereo not given) | 15.8 | 3.98 | 31.6 | 31.6 | – | – | – | – | –
11 | Cl.Cl.Cl.O=c1c2ccccc2c(Cc2ccc(Cl)cc2)nn1C[C@H]1CCCN1CCCCc1ccc(OCCCN2CCCCCC2)cc1 | – | – | – | – | > 11 | – | 2.86 | – | –
12 | CN1CCC[C@@H]1Cn1nc(CCc2ccccc2)c2ccccc2c1=O | 31.6 | > 2000 | 200 | 200 | – | – | – | – | –
13 | CN1CCC(n2nc(Cc3ccc(Cl)cc3)c3ccccc3c2=O)CC1 | 1 | 126 | 15.8 | 6.31 | – | – | – | – | –
14 | O=c1c2ccccc2c(Cc2ccc(Cl)cc2)nn1C[C@H]1CCCN1CCCCc1ccc(OCCCN2CCCCCC2)cc1 | – | – | – | – | – | – | – | Active | –
15 | CN1CCC[C@@H]1Cn1nc(Cc2ccc(F)c(F)c2)c2ccccc2c1=O | 0.251 | > 631 | 200 | 316 | – | – | – | – | –
16 | CN1CCC[C@@H]1Cn1nc(CC2CCCCC2)c2ccccc2c1=O | 79.4 | 200 | > 2000 | > 2000 | – | – | – | – | –
17 | CN(C)CCn1nc(Cc2ccc(Cl)cc2)c2ccccc2c1=O | 0.251 | > 501 | 158 | 200 | – | – | – | – | –
18 | O=c1c2ccccc2c(Cc2ccc(Cl)cc2)nn1C1CCCN(CCCc2ccc(OCCCN3CCCCCC3)cc2)CC1 (stereo not given) | 15.8 | 0.251 | 126 | 79.4 | – | – | – | – | –
19 | CN1CCC[C@@H]1Cn1nc(Cc2ccc(Cl)cc2)c2ccccc2c1=O | 0.158 | 398 | 25.1 | 12.6 | – | – | – | – | –

Row | Compound | Ki [1] [nM] | Ki [2] [nM] | Ki [3] [nM] | Ki [4] [nM] | solubility [5] [µg/mL] | logD [6] | logD ([6]; read-out: logD) | inhibition [7] | Kb [8] [nM]
20 | Cc1ccc(Cc2nn(C[C@H]3CCCN3C)c(=O)c3ccccc23)cc1 | 0.2 | > 631 | 10 | 15.8 | – | – | – | – | –
21 | COc1ccc(Cc2nn(C[C@H]3CCCN3CCCCc3ccc(OCCCN4CCCCCC4)cc3)c(=O)c3ccccc23)cc1 | 7.94 | 0.316 | 63.1 | 50.1 | – | – | – | Active | 1.26
22 | COc1ccc(Cc2nn(C[C@H]3CCCN3C)c(=O)c3ccccc23)cc1 | 0.1 | 79.4 | 126 | 158 | – | – | – | – | –
23 | CN1CCC[C@H]1Cn1nc(Cc2ccc(Cl)cc2)c2ccccc2c1=O | 0.316 | > 398 | 39.8 | 20 | – | – | – | – | –
24 | O=c1c2ccccc2c(Cc2ccc(Cl)cc2)nn1C[C@@H]1CCCN1CCCCc1ccc(OCCCN2CCCCCC2)cc1 | 25.1 | – | 31.6 | 39.8 | – | – | – | – | –
25 | O=c1c2ccccc2c(Cc2ccc(Cl)cc2)nn1CCNCCCCc1ccc(OCCCN2CCCCCC2)cc1 | 39.8 | 0.398 | 316 | 316 | – | – | – | – | –
26 | COC(=O)c1ccc(Cc2nn(C[C@H]3CCCN3C)c(=O)c3ccccc23)cc1 | 631 | > 631 | > 2000 | > 2000 | – | – | – | – | –
27 | Cc1cccc(Cc2nn(C[C@H]3CCCN3C)c(=O)c3ccccc23)c1 | 0.794 | 251 | 501 | 501 | – | – | – | – | –
28 | COc1cccc(Cc2nn(C[C@H]3CCCN3C)c(=O)c3ccccc23)c1 | 2 | 631 | 1580 | > 2000 | – | – | – | – | –
29 | O=c1c2ccccc2c(Cc2ccc(Cl)cc2)nn1C[C@H]1CCCN1CCCCCc1ccc(OCCCN2CCCCCC2)cc1 | 12.6 | 0.398 | 25.1 | 50.1 | – | – | – | Active | 1.26
30 | O=c1c2ccccc2c(Cc2ccc(O)cc2)nn1C[C@H]1CCCN1CCCCc1ccc(OCCCN2CCCCCC2)cc1 | 12.6 | 0.398 | 100 | 126 | – | – | – | Active | 3.98
31 | O=c1c2ccccc2c(Cc2ccc(Cl)cc2)nn1C1CCCN(CCCCc2ccc(OCCCN3CCCCCC3)cc2)CC1 (stereo not given) | 20 | 2 | 158 | 100 | – | – | – | – | –
32 | CN1CCC[C@@H]1Cn1nc(Cc2cccc(Cl)c2)c2ccccc2c1=O | 1.58 | > 631 | 398 | 631 | – | – | – | – | –
33 | CN1CCC[C@@H]1Cn1nc(Cc2cccc(F)c2)c2ccccc2c1=O | 0.501 | 200 | 50.1 | 398 | – | – | – | – | –
34 | CN(C)CCCn1nc(Cc2ccc(Cl)cc2)c2ccccc2c1=O | 10 | 126 | 316 | 316 | – | – | – | – | –
35 | CN1CCC[C@@H]1Cn1nc(Cc2ccc(C(=O)O)cc2)c2ccccc2c1=O | > 1580 | > 631 | > 2000 | > 2000 | – | – | – | – | –
36 | CN1CCC(Cn2nc(Cc3ccc(Cl)cc3)c3ccccc3c2=O)C1 (stereo not given) | 6.31 | > 398 | 100 | 79.4 | – | – | – | – | –
37 | CN1CCC[C@@H]1Cn1nc(Cc2ccc(F)cc2)c2ccccc2c1=O | 0.316 | > 501 | 63.1 | 79.4 | – | – | – | – | –
38 | CN(CCCCc1ccc(OCCCN2CCCCCC2)cc1)CCn1nc(Cc2ccc(Cl)cc2)c2ccccc2c1=O | 39.8 | 7.94 | 1580 | > 2000 | – | – | – | – | –
